Activity calls are given as the source filed them. The rule behind the calls is not given here.
Assays:
[1] = target: Beta-secretase 1 (Homo sapiens) (UniProt P56817); test: Inhibition of BACE1 at pH 6.5
Outline: (§1)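 Enzymatic BACE-1 inhibition assay run at the pH given in each line. Potency is reported as the inflection point (IP), in nM.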

[2] = target: Beta-secretase 1 (Homo sapiens) (UniProt P56817); test: Inhibition of BACE1-mediated production of secreted beta-secretase amino terminal fragment
Outline: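 Cell-based sAPP_NF assay: cells express APP carrying the NF mutation, and secreted sAPP is the read-out. IC50 is given as mean ± deviation.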

[3] = target: Beta-secretase 1 (Homo sapiens) (UniProt P56817); test: Inhibition of BACE1 at pH 4.5; outline: as §1
[4] = target: ATP-dependent translocase ABCB1 (Homo sapiens, UniProt P08183); test: Inhibition of human P-glycoprotein assessed as PGP ratio
Mus musculus = species: Mus musculus; test: Inhibition of mouse P-glycoprotein assessed as PGP ratio
[5] = Partition coefficient, log P of the compound; assay type: physicochemical; settings: octanol/water
[6] = Plasma concentration in Rhesus monkey at 15 mg/kg, po co-administered with CYP inhibitor ritonavir 10 mg/kg, po after 4 hrs; assay type: ADME, organism-based, Macaca mulatta
Outline: (§2)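 In a satellite PK experiment, rhesus monkeys (n = 3) received the test article at the stated dose together with 10 mpk ritonavir. Plasma levels (µM) were measured at 4 h and 24 h and averaged with standard deviations. Values below the limit of quantitation are marked BLQ.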

[7] = Plasma concentration in Rhesus monkey at 15 mg/kg, po co-administered with CYP inhibitor ritonavir 10 mg/kg, po after 24 hrs; assay type: ADME, organism-based, Macaca mulatta; outline: as §2
Rhesus monkey [8] = test: Reduction in CSF amyloid beta40 level in cisterna magna ported Rhesus monkey at 15 mg/kg, po co-administered with CYP inhibitor ritonavir 10 mg/kg, po measured after 4 hrs by sandwich ELISA; assay type: functional, organism-based; settings: Macaca mulatta
Rhesus monkey [9] = test: Reduction in CSF amyloid beta40 level in cisterna magna ported Rhesus monkey at 15 mg/kg, po co-administered with CYP inhibitor ritonavir 10 mg/kg, po measured after 24 hrs by sandwich ELISA; assay type: functional, organism-based; settings: Macaca mulatta
[10] = Ratio of drug level in brain to plasma in transgenic mouse at 30 mg/kg, ip; settings: brain and plasma
Rhesus monkey [11] = test: Reduction in CSF amyloid beta42 level in cisterna magna ported Rhesus monkey at 15 mg/kg, po co-administered with CYP inhibitor ritonavir 10 mg/kg, po measured after 4 hrs by sandwich ELISA; settings: Macaca mulatta
Rhesus monkey [12] = test: Reduction in CSF soluble APPbeta level in cisterna magna ported Rhesus monkey at 15 mg/kg, po co-administered with CYP inhibitor ritonavir 10 mg/kg, po measured after 4 hrs by sandwich ELISA; settings: Macaca mulatta
[13] = Plasma concentration in Rhesus monkey at 5 mg/kg, po co-administered with CYP inhibitor ritonavir 10 mg/kg, po after 4 hrs; assay type: ADME, organism-based, Macaca mulatta; outline: as §2
Rhesus monkey [14] = test: Plasma concentration in Rhesus monkey at 5 mg/kg, po co-administered with CYP inhibitor ritonavir 10 mg/kg, po after 24 hrs; assay type: ADME, organism-based, Macaca mulatta; settings: in vivo, BLD = below limit of detection; outline: as §2
Rhesus monkey [15] = test: Reduction in CSF amyloid beta40 level in cisterna magna ported Rhesus monkey at 5 mg/kg, po co-administered with CYP inhibitor ritonavir 10 mg/kg, po measured after 4 hrs by sandwich ELISA; assay type: functional, organism-based; settings: Macaca mulatta
Rhesus monkey [16] = test: Reduction in CSF amyloid beta42 level in cisterna magna ported Rhesus monkey at 15 mg/kg, po co-administered with CYP inhibitor ritonavir 10 mg/kg, po measured after 4 hrs by sandwich ELISA; assay type: functional, organism-based; settings: Macaca mulatta
Rhesus monkey [17] = test: Reduction in CSF soluble APPbeta level in cisterna magna ported Rhesus monkey at 15 mg/kg, po co-administered with CYP inhibitor ritonavir 10 mg/kg, po measured after 4 hrs by sandwich ELISA; assay type: functional, organism-based; settings: Macaca mulatta

Sequence of Beta-secretase 1 (Homo sapiens) (P56817 whole entry, the tested form may be a part): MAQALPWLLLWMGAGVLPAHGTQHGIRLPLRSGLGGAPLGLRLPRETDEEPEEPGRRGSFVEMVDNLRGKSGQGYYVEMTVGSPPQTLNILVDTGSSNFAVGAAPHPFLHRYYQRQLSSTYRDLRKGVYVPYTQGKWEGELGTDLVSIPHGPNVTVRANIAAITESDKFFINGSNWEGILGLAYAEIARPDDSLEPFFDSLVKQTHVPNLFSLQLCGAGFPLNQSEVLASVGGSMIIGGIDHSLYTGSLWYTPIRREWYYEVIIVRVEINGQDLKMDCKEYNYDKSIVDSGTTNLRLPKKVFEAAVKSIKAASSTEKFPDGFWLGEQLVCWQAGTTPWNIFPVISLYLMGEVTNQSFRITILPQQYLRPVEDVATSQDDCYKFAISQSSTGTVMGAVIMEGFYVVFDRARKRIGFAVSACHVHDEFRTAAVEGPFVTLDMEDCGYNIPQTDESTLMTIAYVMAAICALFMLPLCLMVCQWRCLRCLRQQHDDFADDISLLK
Sequence of ATP-dependent translocase ABCB1 (P08183 whole entry): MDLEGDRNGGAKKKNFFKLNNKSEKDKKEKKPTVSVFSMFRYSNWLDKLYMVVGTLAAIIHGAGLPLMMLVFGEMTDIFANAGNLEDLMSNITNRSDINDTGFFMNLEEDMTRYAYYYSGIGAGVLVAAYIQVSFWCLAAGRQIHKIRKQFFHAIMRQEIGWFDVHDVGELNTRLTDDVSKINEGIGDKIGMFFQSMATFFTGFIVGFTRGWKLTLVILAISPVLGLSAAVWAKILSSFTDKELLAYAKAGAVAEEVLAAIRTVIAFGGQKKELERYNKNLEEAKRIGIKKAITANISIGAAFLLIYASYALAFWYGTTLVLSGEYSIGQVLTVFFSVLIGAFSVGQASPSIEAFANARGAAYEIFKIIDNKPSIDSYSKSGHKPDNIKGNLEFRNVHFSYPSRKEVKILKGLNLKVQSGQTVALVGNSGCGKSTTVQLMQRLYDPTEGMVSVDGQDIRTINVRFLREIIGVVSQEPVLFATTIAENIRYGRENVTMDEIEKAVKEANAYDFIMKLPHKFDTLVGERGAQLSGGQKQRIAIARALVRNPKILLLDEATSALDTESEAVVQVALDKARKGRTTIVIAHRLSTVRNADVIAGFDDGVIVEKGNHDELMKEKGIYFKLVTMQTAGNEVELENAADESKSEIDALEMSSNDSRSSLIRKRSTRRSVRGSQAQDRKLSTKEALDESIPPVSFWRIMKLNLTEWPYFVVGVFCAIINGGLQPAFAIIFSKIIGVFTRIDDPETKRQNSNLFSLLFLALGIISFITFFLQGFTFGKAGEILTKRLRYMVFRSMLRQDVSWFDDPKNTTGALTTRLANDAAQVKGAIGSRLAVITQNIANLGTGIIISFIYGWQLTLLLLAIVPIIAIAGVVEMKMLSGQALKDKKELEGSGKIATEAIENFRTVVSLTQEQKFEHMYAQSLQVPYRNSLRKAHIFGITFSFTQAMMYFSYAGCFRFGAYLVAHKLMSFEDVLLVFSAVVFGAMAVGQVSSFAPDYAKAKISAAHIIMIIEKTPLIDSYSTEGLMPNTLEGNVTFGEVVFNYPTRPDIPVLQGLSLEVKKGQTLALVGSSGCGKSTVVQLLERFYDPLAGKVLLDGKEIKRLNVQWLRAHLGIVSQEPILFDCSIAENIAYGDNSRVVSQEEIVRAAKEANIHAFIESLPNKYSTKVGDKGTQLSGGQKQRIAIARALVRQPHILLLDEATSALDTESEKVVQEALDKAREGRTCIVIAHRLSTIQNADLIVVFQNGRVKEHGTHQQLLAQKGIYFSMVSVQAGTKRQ

Compound	IP [1] [nM]	IP [2] [nM]	further results
COCCN(C[C@H]1C[C@@H]1C)c1cc(-c2nnc([C@](C)(N)Cc3ccco3)o2)c(Cl)c(N(C)S(C)(=O)=O)n1	375	3190	–
COCCN(C[C@H]1C[C@@H]1C)c1cc(-c2nnc([C@](C)(N)Cc3cccc(OC)c3)o2)c(Cl)c(N(C)S(C)(=O)=O)n1	1500	–	–
COCCN(C[C@H]1C[C@@H]1C)c1cc(-c2nnc([C@](C)(N)Cc3ccccc3Cl)o2)c(Cl)c(N(C)S(C)(=O)=O)n1	340	> 6700	–
COCCN(C[C@H]1C[C@@H]1C)c1cc(-c2nnc([C@](C)(N)Cc3ccccc3)o2)c(Cl)c(N(C)S(C)(=O)=O)n1	5	46	IP [3]: 0.4 nM; Ratio [4]: 1.9; Ratio (Mus musculus): 2.3; logP [5]: > 3.2; concentration at 4 h [6]: 3360 nM; concentration at 24 h [7]: 100 nM; Activity (Rhesus monkey [8]): Active; Activity (Rhesus monkey [9]): Active; Kp [10]: 9; Activity (Rhesus monkey [11]): Active; Activity (Rhesus monkey [12]): Active
COCCN(C[C@H]1C[C@@H]1C)c1cc(-c2nnc([C@](C)(N)Cc3ccccc3F)o2)c(Cl)c(N(C)S(C)(=O)=O)n1	15	195	–
COCCN(C[C@H]1C[C@@H]1C)c1cc(-c2nnc([C@](C)(N)Cc3ccnc(OC)c3)o2)c(Cl)c(N(C)S(C)(=O)=O)n1	9900	–	–
COCCN(C[C@H]1C[C@@H]1C)c1cc(-c2nnc([C@](C)(N)Cc3cccc(Cl)c3)o2)c(Cl)c(N(C)S(C)(=O)=O)n1	65	4320	–
COCCN(C[C@H]1C[C@@H]1C)c1cc(-c2nnc([C@](C)(N)Cc3cc(Br)c(F)cc3Br)o2)c(Cl)c(N(C)S(C)(=O)=O)n1	29000	–	–
COCCN(C[C@H]1C[C@@H]1C)c1cc(-c2nnc([C@](C)(N)Cc3ccc(OC)cc3)o2)c(Cl)c(N(C)S(C)(=O)=O)n1	180	4300	–
COCCN(C[C@H]1C[C@@H]1C)c1cc(-c2nnc([C@](C)(N)Cc3cccc(F)c3)o2)c(Cl)c(N(C)S(C)(=O)=O)n1	17	304	–
COCCN(C[C@H]1C[C@@H]1C)c1cc(-c2nnc([C@](C)(N)Cc3ccc(Cl)cc3)o2)c(Cl)c(N(C)S(C)(=O)=O)n1	4	320	–
COCCN(C[C@H]1C[C@@H]1C)c1cc(-c2nnc([C@](C)(N)Cc3ccc4c(c3)OCO4)o2)c(Cl)c(N(C)S(C)(=O)=O)n1	119	1100	–
COCCN(C[C@H]1C[C@@H]1C)c1cc(-c2nnc([C@](C)(N)Cc3ccc(F)cc3)o2)c(Cl)c(N(C)S(C)(=O)=O)n1	2	15	Ratio [4]: 1.1; Ratio (Mus musculus): 1.9; concentration at 4 h [6]: 2340 nM; concentration at 24 h [7]: 30 nM; concentration at 4 h [13]: 1310 nM; Cp (Rhesus monkey [14]): BLD; Activity (Rhesus monkey [15]): Active; Activity (Rhesus monkey [16]): Active; Activity (Rhesus monkey [17]): Active
COCCN(C[C@H]1C[C@@H]1C)c1cc(-c2nnc([C@](C)(N)Cc3ccc(Br)cc3Br)o2)c(Cl)c(N(C)S(C)(=O)=O)n1	> 600000	–	–
COCCN(C[C@H]1C[C@@H]1C)c1cc(-c2nnc([C@](C)(N)Cc3ccc(OC)nc3)o2)c(Cl)c(N(C)S(C)(=O)=O)n1	1400	–	–
COCCN(C[C@H]1C[C@@H]1C)c1cc(-c2nnc([C@](C)(N)Cc3ncco3)o2)c(Cl)c(N(C)S(C)(=O)=O)n1	49000	–	–
CCCC[C@@](C)(N)c1nnc(-c2cc(N(CCOC)C[C@H]3C[C@@H]3C)nc(N(C)S(C)(=O)=O)c2Cl)o1	1300	> 2200	–
COCCN(C[C@H]1C[C@@H]1C)c1cc(-c2nnc([C@](C)(N)Cc3ccoc3)o2)c(Cl)c(N(C)S(C)(=O)=O)n1	142	1930	–
COCCN(C[C@H]1C[C@@H]1C)c1cc(-c2nnc([C@](C)(N)Cc3ccccc3OC)o2)c(Cl)c(N(C)S(C)(=O)=O)n1	3500	–	–
